Assay results: ChEMBL document CHEMBL4725355, “Design, Synthesis, and Preclinical Evaluation of 3-Methyl-6-(5-thiophenyl)-1,3-dihydro-imidazo[4,5-b]pyridin-2-ones as Selective GluN2B Negative Allosteric Modulators for the Treatment of Mood Disorders” (J Med Chem, 2020)
≈ marks a conversion by molar mass, not a printed value.

Assays:
[1] = Negative allosteric modulation of human GluN1a/GluN2B receptor expressed in CHO cells assessed as inhibition of glutamate and glycine-induced calcium flux preincubated for 5 mins followed by glutamate and glycine addition and measured after 5 mins by calcium 5 dye based FLIPR assay; assay type: cell-based
Procedure, shortened: (§1)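 Tet-On CHO T-Rex cells expressing hGluN1a with GluN2A, 2B, 2C or 2D, plated at 20,000 cells/well and induced 24 h before the assay in the presence of ketamine. Cells loaded 1 h at room temperature with Calcium 5 dye, pH 7.4 HEPES buffer. Compound added 5 min, then glutamate (~EC80) plus 10 µM glycine for 5 min; FLIPR fluorescence normalized to control wells. Three independent runs in duplicate (two for some).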

[2] = Solubility of compound in phosphate buffer at pH 2 measured after 3 days; assay type: physicochemical; conditions: time 3 day
Procedure, shortened: (§2)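 Solubility in aqueous buffer at pH 2 and pH 7, and in simulated gastric and intestinal fluids.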

[3] = Solubility of compound in phosphate buffer at pH 7 measured after 3 days; assay type: physicochemical; conditions: time 3 day; procedure, shortened: as §2
[4] = Efflux ratio of apparent permeability across basolateral to apical side over apical to basolateral side in MDCK-MDR1 cells at 5 uM measured after 60 mins by LC-MS/MS analysis; assay type: ADME, cell-based, Canis lupus familiaris; conditions: dog
Procedure, shortened: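 MDCK-MDR1 cells, passages 6-30, seeded at 3.4×10^5 cells/cm² and cultured 3 days. Test compound at 5 µM final (1% DMSO) in HBSS, pH 7.4, applied to the donor side. A→B and B→A runs at 37 °C for 60 min, in duplicate, quantified by LC/MS/MS. Efflux ratio taken as B-A/A-B; monolayer integrity checked by lucifer yellow.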

[5] = Protein binding in human plasma at 1 uM after 6 hrs by equilibrium dialysis method; assay type: ADME, cell-free; conditions: read-out: PPB (converted)
[6] = molecular target: Voltage-gated inwardly rectifying potassium channel KCNH2 (Homo sapiens, UniProt Q12809); test: Inhibition of human ERG expressed in CHO cells measured after 5 mins by Qpatch method; assay type: cell-based
Procedure, shortened: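 CHO cells stably expressing hERG, whole-cell QPatch. Vehicle applied 5 min, then 0.3, 3.0, 10 and 30 µM in rising order, each concentration applied twice. Current measured after 5 min as the average of 3 voltage pulses; block taken relative to vehicle pretreatment, mean ± SEM.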

[7] = Displacement of 3-[3H] 1-(azetidin-1-yl)-2-[6-(4-fluoro-3-methyl-phenyl)pyrrolo[3,2-b]pyridin-1-yl]ethanone from GluN1a/GluN2B receptor in rat cortex membranes measured after 2 hrs by liquid scintillation counting method; assay type: cell membranes
Procedure, shortened: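 Rat adult cortex was homogenized in 50 mM Tris pH 7.4, and membranes were washed by centrifugation. Membranes were incubated with the [3H] pyrrolopyridine tracer and test compound for 2 h at room temperature with shaking. Non-specific binding was defined with 10 µM CP-101,606. Bound tracer was separated by filtration on PEI-soaked GF/B filters and counted by liquid scintillation. Ki was obtained from a competition fit using tracer Kd; three independent runs in duplicate.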

[8] = Metabolic stability in human liver microsomes assessed as extraction ratio at 1 uM after 5 to 60 mins in presence of NADPH by LC-MS/MS analysis; assay type: ADME, Microsome; conditions: time 5-60 min, read-out: ERH
Procedure, shortened: (§3)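 Human and rat liver microsomes, run in duplicate; stability reported as microsomal extraction ratio.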

[9] = Metabolic stability in rat liver microsomes assessed as extraction ratio at 1 uM after 5 to 60 mins in presence of NADPH by LC-MS/MS analysis; assay type: ADME, Microsome; conditions: time 5-60 min, read-out: ERH; procedure, shortened: as §3
[10] = Negative allosteric modulation of human GluN1a/GluN2A receptor expressed in CHO cells assessed as inhibition of glutamate and glycine-induced calcium flux preincubated for 5 mins followed by glutamate and glycine addition and measured after 5 mins by calcium 5 dye based FLIPR assay; assay type: cell-based; procedure, shortened: as §1
[11] = Negative allosteric modulation of human GluN1a/GluN2C receptor expressed in CHO cells assessed as inhibition of glutamate and glycine-induced calcium flux preincubated for 5 mins followed by glutamate and glycine addition and measured after 5 mins by calcium 5 dye based FLIPR assay; assay type: cell-based; procedure, shortened: as §1
[12] = Negative allosteric modulation of human GluN1a/GluN2D receptor expressed in CHO cells assessed as inhibition of glutamate and glycine-induced calcium flux preincubated for 5 mins followed by glutamate and glycine addition and measured after 5 mins by calcium 5 dye based FLIPR assay; assay type: cell-based; procedure, shortened: as §1
[13] = Clearance in Sprague-Dawley rat at 0.5 mg/kg, iv using 20% HP-beta-CD formulation by LC-MS/MS analysis; assay type: ADME, organism-based; conditions: in vivo
Procedure, shortened: (§4)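 Rat PK with IV and PO dosing, n=3. The usual doses were 0.5 mg/kg IV and 2.5 mg/kg PO in 20% HP-β-CD. One compound was instead given at 0.1 mg/kg IV and 0.5 mg/kg PO.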

[14] = Volume of distribution at steady state in Sprague-Dawley rat at 0.5 mg/kg, iv or 2.5 mg/kg, po using 20% HP-beta-CD formulation by LC-MS/MS analysis; assay type: ADME, organism-based; conditions: in vivo, read-out: Vdss
Procedure, shortened: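 Rat PK at 0.5 mg/kg i.v. and 2.5 mg/kg p.o., vehicle 20% HP-β-CD. n=3, values given as mean ± SD.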

[15] = Half life in Sprague-Dawley rat at 0.5 mg/kg, iv or 2.5 mg/kg, po using 20% HP-beta-CD formulation by LC-MS/MS analysis; assay type: ADME, organism-based; conditions: in vivo
Procedure, shortened: (§5)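 Rats dosed 0.5 mg/kg i.v. and 2.5 mg/kg p.o., n=3 ± SD. Default vehicle is 20% HP-β-CD; one PK set used 1:1 PEG400/water and another 30% SBE-β-CD.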

[16] = Cmax in Sprague-Dawley rat at 0.5 mg/kg, iv or 2.5 mg/kg, po using 20% HP-beta-CD formulation by LC-MS/MS analysis; assay type: ADME, organism-based; set-up: dose 2.5 mg/kg; conditions: in vivo; procedure, shortened: as §4
[17] = Oral bioavailability in Sprague-Dawley rat at 2.5 mg/kg using 20% HP-beta-CD formulation by LC-MS/MS analysis; assay type: ADME, organism-based; conditions: in vivo; procedure, shortened: as §5
[18] = Stability of compound in phosphate buffer at pH 2 assessed as drug decomposition measured after 24 h; conditions: pH 2, 24 h
[19] = Stability of compound in phosphate buffer at pH 7 assessed as drug decomposition measured after 24 h; conditions: pH 7, 24 h
[20] = Clearance in Sprague-Dawley rat at 0.5 mg/kg, iv using 30% SBE-beta-CD formulation by LC-MS/MS analysis; assay type: ADME, organism-based; conditions: in vivo
Procedure, shortened: (§6)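 Rat IV/PO PK at 0.5 mg/kg IV and 2.5 mg/kg PO, dosed in 30% SBE-β-CD, n=3.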

[21] = Volume of distribution at steady state in Sprague-Dawley rat at 0.5 mg/kg, iv or 2.5 mg/kg, po using 30% SBE-beta-CD formulation by LC-MS/MS analysis; assay type: ADME, organism-based; conditions: in vivo, read-out: Vdss
Procedure, shortened: (§7)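 Rat PK at 0.5 mg/kg i.v. and 2.5 mg/kg p.o., vehicle 30% SBE-β-CD. n=3, values given as mean ± SD.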

[22] = Half life in Sprague-Dawley rat at 0.5 mg/kg, iv or 2.5 mg/kg, po using 30% SBE-beta-CD formulation by LC-MS/MS analysis; assay type: ADME, organism-based; conditions: in vivo; procedure, shortened: as §5
[23] = Cmax in Sprague-Dawley rat at 0.5 mg/kg, iv or 2.5 mg/kg, po using 30% SBE-beta-CD formulation by LC-MS/MS analysis; assay type: ADME, organism-based; set-up: dose 2.5 mg/kg; conditions: in vivo; procedure, shortened: as §6
[24] = AUC (infinity) in Sprague-Dawley rat at 0.5 mg/kg, iv or 2.5 mg/kg, po using 30% SBE-beta-CD formulation by LC-MS/MS analysis; assay type: ADME, organism-based; set-up: dose 2.5 mg/kg; conditions: in vivo; procedure, shortened: as §6
[25] = Tmax in Sprague-Dawley rat at 0.5 mg/kg, iv or 2.5 mg/kg, po using 30% SBE-beta-CD formulation by LC-MS/MS analysis; assay type: ADME, organism-based; conditions: in vivo; procedure, shortened: as §7
[26] = Oral bioavailability in Sprague-Dawley rat at 2.5 mg/kg using 30% SBE-beta-CD formulation by LC-MS/MS analysis; assay type: ADME, organism-based; conditions: in vivo; procedure, shortened: as §5
[27] = Ex vivo receptor occupancy at GluN2B in Sprague-Dawley rat assessed as 3-[3H] 1-(azetidin-1-yl)-2-[6-(4-fluoro-3-methyl-phenyl)pyrrolo[3,2-b]pyridin-1-yl]-ethanone labelling at 3 mg/kg, po measured after 0.5 hrs by autoradiography; assay type: functional
Procedure, shortened: (§8)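 Rats dosed orally at 3 mg/kg in 20% HP-β-CD; brains taken at 0.5, 2 and 6 h. Ex vivo autoradiography of brain slices with the ³H pyrrolo[3,2-b]pyridine GluN2B tracer. Labelling expressed relative to matching brain areas of vehicle-treated animals; n=2, ± SEM.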

[28] = Ex vivo receptor occupancy at GluN2B in Sprague-Dawley rat assessed as 3-[3H] 1-(azetidin-1-yl)-2-[6-(4-fluoro-3-methyl-phenyl)pyrrolo[3,2-b]pyridin-1-yl]-ethanone labelling at 3 mg/kg, po measured after 2 hrs by autoradiography; assay type: functional; procedure, shortened: as §8
[29] = Ex vivo receptor occupancy at GluN2B in Sprague-Dawley rat assessed as 3-[3H] 1-(azetidin-1-yl)-2-[6-(4-fluoro-3-methyl-phenyl)pyrrolo[3,2-b]pyridin-1-yl]-ethanone labelling at 3 mg/kg, po measured after 6 hrs by autoradiography; assay type: functional; procedure, shortened: as §8
[30] = Cmax in Sprague-Dawley rat brain at 3 mg/kg, po after 2 hrs by LC-MS/MS analysis; assay type: ADME, organism-based; set-up: route oral, dose 3 mg/kg, time 2 hrs
Procedure, shortened: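 Oral dose of 3 mg/kg in 20% HP-β-CD to rats. Brain concentration was measured alongside ex vivo GluN2B occupancy over a 6 h time course (0.5, 2 and 6 h), n=2.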

[31] = Tmax in Sprague-Dawley rat brain at 3 mg/kg, po by LC-MS/MS analysis; assay type: ADME, organism-based
Procedure, shortened: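 Rats dosed orally at 3 mg/kg in 20% HP-β-CD. Brain concentrations were measured over a 6 h time course (0.5, 2, 6 h) alongside ex vivo GluN2B occupancy, n=2.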

Voltage-gated inwardly rectifying potassium channel KCNH2, sequence (Q12809 whole entry): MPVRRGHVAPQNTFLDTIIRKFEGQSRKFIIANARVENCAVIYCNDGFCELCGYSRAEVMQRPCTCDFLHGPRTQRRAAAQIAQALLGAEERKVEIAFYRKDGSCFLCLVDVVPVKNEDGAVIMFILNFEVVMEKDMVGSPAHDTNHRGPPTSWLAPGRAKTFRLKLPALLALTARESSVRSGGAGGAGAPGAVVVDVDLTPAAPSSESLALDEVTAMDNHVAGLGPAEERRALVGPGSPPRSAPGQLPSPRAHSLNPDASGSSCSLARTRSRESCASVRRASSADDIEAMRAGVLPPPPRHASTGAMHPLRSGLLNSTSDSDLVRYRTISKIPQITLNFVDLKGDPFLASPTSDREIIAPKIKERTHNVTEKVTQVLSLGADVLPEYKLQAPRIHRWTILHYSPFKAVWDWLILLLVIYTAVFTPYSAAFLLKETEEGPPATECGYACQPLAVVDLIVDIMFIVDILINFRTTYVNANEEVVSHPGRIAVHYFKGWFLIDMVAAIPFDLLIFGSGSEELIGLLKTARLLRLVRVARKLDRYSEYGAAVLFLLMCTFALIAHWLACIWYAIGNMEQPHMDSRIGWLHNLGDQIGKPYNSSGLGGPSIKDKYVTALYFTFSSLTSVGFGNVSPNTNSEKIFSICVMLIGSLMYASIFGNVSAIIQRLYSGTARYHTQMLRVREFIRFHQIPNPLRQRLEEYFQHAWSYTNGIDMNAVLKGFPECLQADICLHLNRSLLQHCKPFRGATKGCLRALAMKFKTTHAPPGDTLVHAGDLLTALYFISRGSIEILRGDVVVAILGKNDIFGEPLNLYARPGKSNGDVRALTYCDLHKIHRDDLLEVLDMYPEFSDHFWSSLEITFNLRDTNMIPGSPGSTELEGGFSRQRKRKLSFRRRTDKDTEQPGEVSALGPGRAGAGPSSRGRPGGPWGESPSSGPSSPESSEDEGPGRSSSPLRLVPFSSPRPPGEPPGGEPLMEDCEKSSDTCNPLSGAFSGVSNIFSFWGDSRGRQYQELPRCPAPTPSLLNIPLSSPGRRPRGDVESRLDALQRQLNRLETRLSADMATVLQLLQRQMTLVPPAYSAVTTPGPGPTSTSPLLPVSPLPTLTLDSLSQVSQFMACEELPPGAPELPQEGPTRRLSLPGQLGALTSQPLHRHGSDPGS

IC50 [1] | solubility at 72 h [2] | solubility at 72 h [3] | efflux ratio at 1 h, 5 µM [4] | Ki [7] | hepatic extraction ratio at 1 µM [8] | hepatic extraction ratio at 1 µM [9] | Structure (SMILES) | IC50 [6] | also measured
97 nM | 19 µM (≈ 7.42 µg/mL) | 23 µM (≈ 8.98 µg/mL) | 9 | 19 nM | < 0.3 | < 0.2 | Cn1c(=O)n(CC(=O)N2CCC2)c2cc(-c3cccc(C(F)(F)F)c3)cnc21 | > 10000 nM | fraction unbound at 6 h, 1 µM [5]: 0.052
216 nM | 31 µM (≈ 10.2 µg/mL) | 25 µM (≈ 8.26 µg/mL) | 3.5 | 270 nM | 0.59 | 0.82 | Cc1csc(-c2cnc3c(c2)n(CC(=O)N(C)C)c(=O)n3C)c1 | > 10000 nM | –
– | < 4 µM | < 4 µM | – | – | – | – | O=C(Cn1c(=O)[nH]c2ncc(-c3cccc(C(F)(F)F)c3)cc21)NC1CC1 | > 10000 nM | IC50 [10]: > 10000 nM; IC50 [11]: > 10000 nM; IC50 [12]: > 10000 nM; fraction unbound at 6 h, 1 µM [5]: 0.004
25 nM | 39 µM (≈ 13.4 µg/mL) | 48 µM (≈ 16.4 µg/mL) | 3.2 | 44 nM | 0.56 | 0.78 | Cc1ccc(-c2cnc3c(c2)n(CC(=O)N2CCC2)c(=O)n3C)s1 | > 10000 nM | clearance [13]: 114 mL/min/kg; Vd [14]: 1.1 L/kg; half-life [15]: 12 min; Cmax [16]: 6 ng/mL; bioavailability [17]: 1%
47 nM | 6 µM (≈ 2.27 µg/mL) | 6 µM (≈ 2.27 µg/mL) | 7 | 19 nM | 0.38 | 0.31 | CN(C)C(=O)Cn1c(=O)n(C)c2ncc(-c3cccc(C(F)(F)F)c3)cc21 | > 10000 nM | –
6 nM | – | – | 5.8 | 19 nM | 0.46 | 0.58 | Cn1c(=O)n(CC(=O)N2CCC2)c2cc(-c3ccc(C(F)F)s3)cnc21 | > 10000 nM | Stabilty [18]: Unstable; Stabilty [19]: Unstable
81 nM | – | – | – | 63 nM | – | – | Cn1c(=O)n(CC(=O)N2CCC2)c2cc(-c3ccc(C4CC4)s3)cnc21 | > 10000 nM | –
71 nM | < 4 µM | < 4 µM | 3.7 | 21 nM | < 0.3 | 0.17 | Cn1c(=O)n(CC(=O)N2CC(F)C2)c2cc(-c3ccc(C(F)(F)F)s3)cnc21 | > 10000 nM | clearance [20]: 20 mL/min/kg; Vd [21]: 0.9 L/kg; half-life [22]: 54 min; Cmax [23]: 1000 ng/mL; AUC(0-inf) [24]: 3610 ng·h/mL; Tmax [25]: 60 min; bioavailability [26]: 109%; Occ [27]: 74%; Occ [28]: 71%; Occ [29]: 24%; Cmax [30]: 728 ng/g; Tmax [31]: 120 min
118 nM | 17 µM (≈ 6.94 µg/mL) | 16 µM (≈ 6.53 µg/mL) | 7 | 25 nM | < 0.3 | < 0.2 | Cn1c(=O)n(CC(=O)N2CC(F)C2)c2cc(-c3cccc(C(F)(F)F)c3)cnc21 | > 10000 nM | –
79 nM | – | – | 9.1 | 59 nM | < 0.3 | 0.52 | Cn1c(=O)n(CC(=O)N2CCC2)c2cc(-c3cc(C(F)F)cs3)cnc21 | > 10000 nM | Stabilty [18]: Unstable; Stabilty [19]: Unstable
